Common to all, as to format: functional, cell-based
The subject of one experiment is Bel-7402. Description: Cytotoxicity against human Bel7402 cells after 72 hrs by SRB assay. The essentials: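 Cell growth read out by SRB (sulforhodamine B) staining, with pseudolaric acid B as the positive control. BEL-7402 is a human hepatocarcinoma line.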
In general terms: Sulforhodamine B stains cellular protein and so reports cell mass.

The next experiment concerns HL-60. Description: Cytotoxicity against human HL60 cells after 72 hrs by MTT assay. Conditions: HL-60, 72 h. In outline: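 HL-60 cell line tested by the MTT method, with pseudolaric acid B run alongside as positive control; activity expressed as IC50 in µM.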
On the technique in general: Tetrazolium assays rely on reduction of a dye to a coloured formazan, in cell work by metabolically active cells.

The next experiment deals with A549. The experiment is described as follows: Cytotoxicity against human A549 cells after 72 hrs by SRB assay. Conditions: A549, 72 h.

Activity calls are given as the source filed them. The rule behind the calls is not given here.

A word on the IC50: it is the concentration that gives 50% inhibition. A lower IC50 goes with greater potency in that assay. `COC(=O)C1=CC[C@@]23CC[C@@H]([C@@](C)(/C=C/C=C(\C)C(=O)O)OC2=O)[C@@]3(OC(C)=O)CC1` [PSEUDOLARIC ACID B]: the IC50 in the experiment on Bel-7402 (Bel-7402, 72 h) was 1.3 µM; with HL-60, 4.2 µM; with A549 it was 1.6 µM.
For the molecule `C=C1[C@H]2C[C@H]2[C@]2(C)C[C@@H]3OC(=O)C(C)=C3C[C@]12O`, the result in the experiment with Bel-7402 was inactive.
Same read-out and setting: as for `C/C=C(\C)C(=O)OC[C@]1(O)[C@H]2C[C@H]2[C@]2(C)[C@@H]3C[C@@]4(O)C5=C(/C(=C(\C)C(=O)OC)C(=O)[C@H](O)[C@@]5(C)[C@@H]5C[C@@H]54)[C@@]34OC(=O)C(COC(C)=O)=C4C[C@@H]12`, the entry is “inactive”.
In the case of `C/C=C(\C)C(=O)OC[C@]1(O)[C@H]2C[C@H]2[C@]2(C)[C@@H]3CC4=C5[C@H](/C(=C(\C)C(=O)OC)C(=O)[C@H](O)[C@@]5(C)[C@@H]5C[C@H]45)[C@@]34OC(=O)C(C)=C4C[C@@H]12` [SARCANDROLIDE A], in the experiment with Bel-7402, the result was inactive. The IC50 in the experiment on HL-60 is 3.1 µM; in the experiment with A549, 7.2 µM.
Turning to `CC1=CC[C@@H](O)[C@]2(C)C[C@@H]3OC(=O)C(C)=C3C[C@@H]12`, in the experiment with Bel-7402, the outcome was inactive.
Take `COC(=O)/C(C)=C1\C(=O)[C@H](O)[C@]2(C)C3=C(C[C@@H]4[C@]5(OC(=O)C(CO)=C5C[C@H]5[C@](O)(COC(=O)/C(C)=C/CO)[C@H]6C[C@H]6[C@]45C)[C@H]31)[C@H]1C[C@H]12` [SARCANDROLIDE B]: the result in the experiment with Bel-7402 was inactive. This molecule also came in with an IC50 in the experiment with HL-60 of 8.4 µM.
On to `COC(=O)/C(C)=C1\C(=O)[C@H](O)[C@]2(C)C3=C(C[C@@H]4[C@]5(OC(=O)C6=C5C[C@H]5[C@](O)(COC(=O)/C(C)=C/COC(=O)[C@@H](OC(C)=O)CC(=O)OC6)[C@H]6C[C@H]6[C@]45C)[C@H]31)[C@H]1C[C@H]12` [SARCANDROLIDE C], for which the outcome in the experiment with Bel-7402 was inactive. Also, the IC50 in the experiment with HL-60 is 8.5 µM; in the experiment on A549 it was 4.7 µM.
Turning to `C/C=C(\C)C(=O)OC[C@]1(O)[C@H]2C[C@H]2[C@]2(C)[C@@H]3C[C@@]4(O)C5=C(C6=C(C)C(=O)O[C@]6(O)[C@H](O)[C@@]5(C)[C@@H]5C[C@@H]54)[C@@]34OC(=O)C(COC(C)=O)=C4C[C@@H]12`, the result in the experiment on Bel-7402 was inactive.

For the origin of these results see ChEMBL document CHEMBL1154865, “Sesquiterpenes and dimeric sesquiterpenoids from Sarcandra glabra” (J Nat Prod, 2010).
